In ChEMBL document CHEMBL1782034, “Design, synthesis and biological evaluation of novel substituted benzoylguanidine derivatives as potent Na+/H+ exchanger inhibitors” (Bioorg Med Chem Lett, 2009):
Active and inactive are the calls of the source.

How the values were obtained:
Rattus norvegicus [1] = organism: Rattus norvegicus; assay: Cardioprotective activity against Langendorff perfused Sprague-Dawley rat heart assessed as increase in myocardial energy metabolism at 10 uM; assay type: functional, organism-based
Outline: (§1)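 Isolated rat hearts: 20 min equilibration, then 30 min low-rate perfusion (0.5 ml/min), then 30 min reperfusion. Drug is added to the perfusate during the low-rate period only. After reperfusion, the heart tissue homogenate is assayed for Na+-K+ ATPase activity, lactate (LD) content and ATP content. n = 10; compared against sham and model groups.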

Rattus norvegicus [2] = organism: Rattus norvegicus; assay: Cardioprotective activity against Langendorff perfused Sprague-Dawley rat heart assessed as increase in relaxing coronary artery at 10 uM; assay type: functional, organism-based
Outline: (§2)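 Isolated hearts are equilibrated 20 min, perfused at a low rate (0.5 ml/min) for 30 min with compound in the perfusate, then reperfused 30 min. Coronary flow at the start and at the end of reperfusion is expressed as a ratio to the end-of-equilibration value. n = 10.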

Rattus norvegicus [3] = assay: Cardioprotective activity against ischemia-reperfusion injury in Sprague-Dawley rat assessed as decrease in LDH release at 1 mg/kg, iv; assay type: functional, organism-based; set-up: dose 1 mg/kg
Outline: (§3)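 Rats undergo 45 min coronary artery occlusion followed by 90 min reperfusion. Compound is given iv 5 min before reperfusion at 1, 0.5 or 0.25 mg/kg. Prepared serum is assayed for CK, LDH and SOD activities and MDA content as injury indicators, versus sham and model groups.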

Rattus norvegicus [4] = assay: Cardioprotective activity against ischemia-reperfusion injury in Sprague-Dawley rat assessed as decrease in malondialdehyde at 1 mg/kg, iv; assay type: functional, organism-based; set-up: dose 1 mg/kg; outline: as §3
Rattus norvegicus [5] = assay: Cardioprotective activity against ischemia-reperfusion injury in Sprague-Dawley rat assessed as increase in SOD activity in serum at 1 mg/kg, iv; assay type: functional, organism-based; set-up: dose 1 mg/kg; outline: as §3
Rattus norvegicus [6] = assay: Cardioprotective activity against ischemia-reperfusion injury in Sprague-Dawley rat assessed as decrease in myocardial infarct size at 1 mg/kg, iv; assay type: functional, organism-based; set-up: dose 1 mg/kg; settings: Myocardium
Outline: (§4)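 In vivo rat model: coronary artery ligated 45 min, then the ligature is loosened for 90 min of reperfusion. Compound is given as an iv bolus 5 min before reperfusion at 1, 0.5 or 0.25 mg/kg. Infarct size is expressed as a percentage of left ventricle area (IS/LV%). n = 8; compared against sham and model groups.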

Rattus norvegicus [7] = assay: Cardioprotective activity against ischemia-reperfusion injury in Sprague-Dawley rat assessed as decrease in creatine kinase release at 1 mg/kg, iv; assay type: functional, organism-based; set-up: dose 1 mg/kg; outline: as §3
Rattus norvegicus [8] = organism: Rattus norvegicus; assay: Cardioprotective activity against Langendorff perfused Sprague-Dawley rat heart assessed as increase in […]-K+ ATPase activity in homogenates at 2 to 50 uM; assay type: functional; outline: as §1
Rattus norvegicus [9] = assay: Cardioprotective activity against ischemia-reperfusion injury in iv dosed Sprague-Dawley rat assessed as decrease in creatine kinase release; assay type: functional, organism-based; outline: as §3
Rattus norvegicus [10] = assay: Cardioprotective activity against ischemia-reperfusion injury in iv dosed Sprague-Dawley rat assessed as decrease in LDH release; assay type: functional, organism-based; outline: as §3
Rattus norvegicus [11] = organism: Rattus norvegicus; assay: Cardioprotective activity against Langendorff perfused Sprague-Dawley rat heart assessed as increase in relaxing coronary artery at 50 uM; assay type: functional, organism-based; outline: as §2
Rattus norvegicus [12] = organism: Rattus norvegicus; assay: Cardioprotective activity against Langendorff perfused Sprague-Dawley rat heart assessed as increase in ATP content in homogenates at 2 to 50 uM; assay type: functional; outline: as §1
Rattus norvegicus [13] = assay: Cardioprotective activity against ischemia-reperfusion injury in iv dosed Sprague-Dawley rat assessed as decrease in malondialdehyde; assay type: functional, organism-based; outline: as §3
Rattus norvegicus [14] = organism: Rattus norvegicus; assay: Cardioprotective activity against Langendorff perfused Sprague-Dawley rat heart assessed as decrease in lactic acid content in homogenates at 2 to 50 uM; assay type: functional; outline: as §1
Rattus norvegicus [15] = organism: Rattus norvegicus; assay: Cardioprotective activity against Langendorff perfused Sprague-Dawley rat heart assessed as increase in coronary flow at 2 to 50 uM; assay type: functional, organism-based; outline: as §2
Rattus norvegicus [16] = organism: Rattus norvegicus; assay: Cardioprotective activity against Langendorff perfused Sprague-Dawley rat heart assessed as increase in myocardial energy metabolism; assay type: functional, organism-based; outline: as §1
Rattus norvegicus [17] = assay: Cardioprotective activity against ischemia-reperfusion injury in iv dosed Sprague-Dawley rat assessed as increase in SOD activity in serum; assay type: functional, organism-based; outline: as §3
Rattus norvegicus [18] = assay: Cardioprotective activity against ischemia-reperfusion injury in iv dosed Sprague-Dawley rat assessed as decrease in myocardial infarct size; assay type: functional, organism-based; settings: Myocardium; outline: as §4

Measured: Activity

CC(C)c1ccc(C(=O)N=C(N)N)cc1S(C)(=O)=O
active: Rattus norvegicus [1] | Rattus norvegicus [2] | Rattus norvegicus [3] | Rattus norvegicus [4] | Rattus norvegicus [5] | Rattus norvegicus [6] | Rattus norvegicus [7]

COc1ccc(CN2CCN(Cc3ccc(C(=O)N=C(N)N)cc3[N+](=O)[O-])CC2)c(OC)c1OC
active: Rattus norvegicus [2] | Rattus norvegicus [8] | Rattus norvegicus [9] Dose-dependent effect | Rattus norvegicus [10] Dose-dependent effect | Rattus norvegicus [11] | Rattus norvegicus [12] | Rattus norvegicus [3] | Rattus norvegicus [4] | Rattus norvegicus [5] | Rattus norvegicus [13] Dose-dependent effect | Rattus norvegicus [14] | Rattus norvegicus [6] | Rattus norvegicus [7] | Rattus norvegicus [15] | Rattus norvegicus [16] Dose-dependent effect | Rattus norvegicus [17] Dose-dependent effect | Rattus norvegicus [18] Dose-dependent effect
